Bioassay records from PubChem BioAssay.
LEDGF integ inh: blocks HIV-1 LEDGF/p75-dependent DNA integration. TR-FRET IN-LEDGF/p75 DNA integration, Eu/Cy5. inhibition, % at 3.7 µM. 370,000 tested, 0.64% active;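 active = inhibition above the screen-wide mean plus 3 SD, cut at about 13% in these data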;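 note: signal is the Cy5 over europium emission ratio at 671 and 618 nm; 0% = plate median of compound wells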
SIAE inh: human SIAE inhibition, primary screen | AID 1053197 | inhibition, % at 9.66 µM | SIAE FP-Rh probe binding, fluorescence polarization | Q9HAT2 | 370,000 tested, 0.69% active;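 active = inhibition above a cutoff: mean of compounds within the control limits plus 3 SD of those, cut at about 17% in these data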;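 note: 0% = plate median of compound wells and 100% = probe without SIAE protein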
ABHD4 inh: inhibitors of mouse ABHD4 | Q8VD66 | purified mABHD4, FP-Rh probe fluorescence polarization | inhibition, % at 8.92 µM | 370,000 tested, 0.54% active | AID 720543;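 active = inhibition exceeding the mean over every tested compound plus 3 SD, cut at about 30% in these data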;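 note: 0% = plate median of compound wells and 100% = S159A mutant with DMSO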
Target sequence (Q8VD66 whole entry, looked up): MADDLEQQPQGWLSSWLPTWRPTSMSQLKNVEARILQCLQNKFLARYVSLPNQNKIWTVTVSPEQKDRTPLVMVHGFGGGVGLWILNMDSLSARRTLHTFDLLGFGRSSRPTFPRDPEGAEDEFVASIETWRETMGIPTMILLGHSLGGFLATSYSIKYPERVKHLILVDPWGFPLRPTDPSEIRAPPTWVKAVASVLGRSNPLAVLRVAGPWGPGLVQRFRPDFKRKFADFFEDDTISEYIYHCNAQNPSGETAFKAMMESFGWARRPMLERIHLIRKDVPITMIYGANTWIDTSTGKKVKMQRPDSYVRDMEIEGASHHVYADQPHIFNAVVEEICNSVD
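Test system: mouse ABHD4 enzyme, wild type. Reagent: FP-Rh fluorescent activity-based probe, added after compound pre-incubation. Timing: pre-incubation 45 min, probe exposure 60 min, at 25 °C. Technique: FP readout, ex 525 nm / em 598 nm. Benchmarks: high control S159A mutant with DMSO, low control median of compound wells.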
HTRA1 inh: inhibitors of human serine peptidase HTRA1. Q92743. recombinant HTRA1, FP-rhodamine activity-based probe, fluorescence polarization. inhibition, % at 5.96 µM. 340,000 tested, 0.5% active. AID 504803; in the data active = inhibition above about 36%;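 note: 0% = enzyme with DMSO and 100% = wells lacking enzyme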
TCR CD3 inh: blocks the human TCR-CD3 interaction; TAMRA-labeled TCR probe fluorescence, biochemical; inhibition, % at 9.4 µM; 360,000 tested, 0.37% active;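 note: recombinant mutant TCR 2C K166C tagged with TAMRA read by polarization; 0% = receptor in buffer alone and 100% = receptor with positive control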
TDP2 inh: blocks human TDP2 phosphodiesterase activity. O95551. recombinant TDP2, T5PNP hydrolysis, p-nitrophenol absorbance 415 nm. inhibition, % at 12.8 µM. 370,000 tested, 0.34% active;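 active = inhibition above the mean of all tested compounds plus 3 SD, set per campaign, cut at about 25% in these data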;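 note: 0% = DMSO with enzyme and 100% = buffer with substrate but no TDP2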
Target sequence (O95551 whole entry, looked up): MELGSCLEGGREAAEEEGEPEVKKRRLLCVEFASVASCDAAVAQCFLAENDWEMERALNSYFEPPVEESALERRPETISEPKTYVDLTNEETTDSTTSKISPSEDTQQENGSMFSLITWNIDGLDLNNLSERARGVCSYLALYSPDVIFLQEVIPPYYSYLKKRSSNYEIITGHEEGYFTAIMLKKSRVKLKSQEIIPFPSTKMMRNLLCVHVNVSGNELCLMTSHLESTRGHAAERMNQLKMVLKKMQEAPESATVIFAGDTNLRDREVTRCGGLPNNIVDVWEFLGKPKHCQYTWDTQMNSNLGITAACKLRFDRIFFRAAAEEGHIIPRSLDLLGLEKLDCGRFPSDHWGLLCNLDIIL
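Assay system: Recombinant human TDP2 | Quantity: 120 nM TDP2 per well | Incubation: 2 h at 37 °C | Signal: Epi absorbance | Evaluation: Percent inhibition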
BSA probe FL: interferes with TAMRA-BSA probe, flagging TCR-CD3 hits; shares compounds with TCR CD3 inh; AID 652035; inhibition, % at 9.4 µM; TAMRA-labeled BSA probe fluorescence counterscreen; 1,200 tested, 10% active; in the data active = inhibition above about 23%;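 note: 0% = buffer low control and 100% = reference high control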
TCR-CD3 inh conf: confirmation of human TCR-CD3 interaction inhibitors. shares compounds with TCR CD3 inh. TAMRA-labeled TCR probe fluorescence binding assay. inhibition, % at 9.4 µM. 1,200 tested, 48% active. AID 652036
An asterisk follows results filed as active; · = no result given. Sampled rows, rich in hits. Any-hit rate of the full collection: about 2.2%. Cut-off read from the data, not from the text of the source, unless noted: active = inhibition above about 19%; inactive = the rest.

SMILES | LEDGF integ inh | SIAE inh | ABHD4 inh | HTRA1 inh | TCR CD3 inh | TDP2 inh | BSA probe FL | TCR-CD3 inh conf
Cc1ccc(S(=O)(=O)Nc2cc(C(=O)O)ccc2N2CCC(C)CC2)cc1C | 4.8 | 10.2 | 26.5 | · | · | 1.2 | · | ·
CCOc1ccccc1NC(=O)C(=O)N/N=C/c1cc(Br)ccc1O | -0.9 | 0.9 | 14.4 | 14.3 | 27.9* | 9.0 | -9.9 | 21.4*
Cc1cc(C)cc(N(CC(=O)NC2CCC(C)CC2)S(=O)(=O)c2ccc(Br)s2)c1 (configuration not stated) | 5.6 | -1.8 | 2.6 | · | · | 7.2 | · | ·
Cc1cc(C(=O)O)ccc1N/C=C1\CCCC(C)C1=O (configuration not stated) | -0.7 | 4.9 | 4.3 | -0.4 | -2.6 | 4.9 | · | ·
Cn1c(=O)c(-c2cc(=O)[nH][nH]2)c(O)c2ccccc21 | 3.1 | 5.4 | 13.4 | · | 19.3* | -0.3 | -8.6 | 16.9
O=C(CNC(=O)C1CCCCC1)Nc1cc(Cl)ccc1Cl | 2.3 | -0.1 | -10.7 | -4.2 | 0.8 | -15.8 | · | ·
COCCn1c(=NC(=O)c2cc(-c3cccs3)nc3ccccc23)sc2cc(S(N)(=O)=O)ccc21 | 2.1 | -118.1 | -113.0 | -139.3 | 28.6* | 11.4 | 1.8 | 21.2*
Cc1cccc(NC(=O)CSc2nnc(-c3ccccc3)n2N)c1 | 2.5 | 1.3 | 6.4 | -5.2 | 24.3* | -4.5 | 1.9 | -0.5
CN(C)C(C(=O)Nc1cc(Cl)cc(Cl)c1)c1ccccc1 (configuration not stated) | 4.6 | 0.9 | -9.9 | -15.2 | 135.2* | -2.9 | 2.5 | 0.2
COC(=O)c1c(C)[nH]c(O)c1C=Nc1ccc(C#N)cc1 | 1.2 | 8.5 | 9.4 | 0.9 | 40.8* | -12.5 | 2.2 | 5.9
Cc1cc2nc(NCCCO)n(CC(=O)c3cc(C(C)(C)C)c(O)c(C(C)(C)C)c3)c2cc1C | -1.8 | 9.3 | 12.6 | -26.5 | -0.6 | -0.8 | · | ·
O=C1c2ccccc2C(=O)c2[nH]cnc21 | 0.7 | -2.1 | 4.7 | 4.0 | 6.8 | 0.7 | · | ·
CCCCCCCCN1CCS(=O)(=O)N(Cc2ccc(Cl)cc2)C(C(=O)OC)C1 (configuration not stated) | 1.1 | -1.7 | -5.0 | · | · | -2.4 | · | ·
Cc1ccc(C(=O)OCC(=O)NNC(=O)COc2ccc(Cl)cc2)c(O)c1 | 0.2 | -1.5 | 1.7 | 7.1 | 26.8* | 2.4 | 0.9 | 11.5
Cc1cccc(/C=N/NC(=O)c2ccc3c(c2)OCCO3)c1O | -8.1 | 1.0 | -14.0 | 11.0 | 19.1* | -19.2 | -12.2 | 15.4
Cc1ccc(Cc2c(-c3cccc(Br)c3)nc3ccc(C)cn23)cc1 | 3.2 | -7.9 | 1.8 | · | 77.3* | -2.4 | -8.8 | -1.2
Cc1ccc(NC(=S)N=Nc2c(O)[nH]c3ccccc23)cc1 | -7.5 | -6.4 | 8.8 | 9.3 | 3.2 | -10.2 | · | ·
N#CCC(=O)Nc1ccc(C(=O)OCC(=O)Nc2cccc(C(F)(F)F)c2)cc1 | -1.8 | -74.1 | -80.7 | -78.3 | 34.8* | 5.4 | -4.8 | 2.5
COC(=O)CCN(C(=O)c1ccc(N2CCCCC2)c([N+](=O)[O-])c1)c1ccccn1 | -4.0 | 11.4 | 6.6 | -2.3 | 77.4* | -3.0 | 0.8 | 1.7
O=C(CCc1ccc(S(=O)(=O)N2CCOCC2)cc1)Nc1cc(Cl)ccc1N1CCOCC1 | 0.9 | 6.8 | -2.0 | 1.1 | 20.6* | 2.3 | 5.7 | 3.5
O=C(N1CCOCC1)N1CCCN(C(=O)N2CCOCC2)CC1 | -3.7 | -5.0 | -15.8 | -0.9 | 0.0 | 1.1 | · | ·
COc1ccc(-c2nn(-c3ccccc3)cc2/C=N/NC(=O)c2cccc(S(=O)(=O)Nc3ccccc3OC)c2)cc1 | -3.3 | -99.3 | -3.3 | -26.1 | 41.1* | 1.6 | 31.8* | 45.8*
COc1ccccc1CN1CCN(C(=O)c2ccco2)CC1 | 0.0 | 1.4 | 11.2 | -14.9 | -0.9 | 11.3 | · | ·
C#CCOCCOCCOCCNc1nc(N2CCOCC2)nc(N2CCN(C(=O)[C@H](Cc3ccc(O)cc3)n3cc([C@@H](N)C(C)CC)nn3)CC2)n1 (some centres not stated) | 1.6 | 2.1 | 6.5 | -0.9 | 19.6* | 3.7 | -5.4 | 1.9
CCc1ccc2cc(C)cc(C)c2n1 | 3.1 | -2.3 | -0.7 | · | -5.8 | 3.9 | · | ·
SMILES | LEDGF integ inh | SIAE inh | ABHD4 inh | HTRA1 inh | TCR CD3 inh | TDP2 inh | BSA probe FL | TCR-CD3 inh conf
NS(=O)(=O)c1ccc(NC(=O)c2cccc(N3C(=O)c4ccccc4C3=O)c2)cc1 | -4.1 | -22.9 | -13.5 | -5.6 | 25.3* | 16.7 | -1.2 | 30.4*
C[C@H](NC(=O)c1nc[nH]c1C(=O)N[C@@H](CCCCNC(=O)OC(C)(C)C)C(=O)OC(C)(C)C)C(=O)OCc1ccccc1 | -3.8 | -14.4 | -28.9 | -35.9 | 26.8* | -12.1 | 0.7 | 2.8
Cc1cc(/C=C2\SC(=S)NC2=O)c(C)n1-c1ccccc1 | -0.6 | -8.1 | 8.2 | · | 5.5 | -5.6 | · | ·
Cc1cc(O)cc(=O)n1-c1cc(F)c(F)c(F)c1 | -3.7 | -0.6 | 4.6 | · | -3.7 | -1.3 | · | ·
CNC(=O)c1c(NC(=O)CCS(=O)(=O)c2ccc(C)cc2)sc(C)c1C | 0.9 | -1.5 | 6.3 | -1.9 | 1.2 | -2.5 | · | ·
N=c1c2c(-c3ccccc3)c(-c3ccccc3)n(CCc3ccccc3)c2ncn1C1CCC(O)CC1 (configuration not stated) | -2.8 | -4.8 | 6.8 | · | · | -7.7 | · | ·
Cc1cc(S(=O)(=O)Nc2c(NC3CCCCC3)c3ccccc3oc2=O)ccc1F | -1.6 | 10.3 | -2.8 | -14.3 | 19.1* | -1.7 | 4.2 | 3.4
O=C(COC(=O)c1ccc(OC(F)F)cc1)Nc1cccc(S(=O)(=O)NC2=NCCC2)c1 | -2.4 | 1.4 | 3.9 | 7.5 | 40.0* | 6.7 | 3.5 | -1.0
COc1ccc(-n2c(COc3ccc(C)cc3)nnc2SCC(=O)O)cc1 | -3.8 | -2.6 | 16.7 | -1.4 | 31.2* | -11.5 | 12.9 | 7.1
Cn1cnc2c(cnn2C)c1=O | 2.0 | 3.8 | -1.8 | 5.2 | 27.7* | 7.1 | 1.2 | 3.2
CCN(CC)c1ccc2cc(C(N)=O)c(=N)oc2c1 | -4.2 | -4.1 | 8.9 | · | 1.1 | -9.7 | · | ·
